A selection: hits, their analogues and other compounds. The true share with any hit is near 2.5%.
HTRA1 inh = blocks human HTRA1 serine peptidase; Q92743; AID 504803; inhibition, % at 5.96 µM; 340,000 tested, 0.5% active; recombinant HTRA1, FP-rhodamine activity-based probe, fluorescence polarization; in the data active means inhibition above about 36%;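 further: 0% = enzyme with DMSO and 100% = wells lacking enzyme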
Target sequence (Q92743 whole entry, looked up): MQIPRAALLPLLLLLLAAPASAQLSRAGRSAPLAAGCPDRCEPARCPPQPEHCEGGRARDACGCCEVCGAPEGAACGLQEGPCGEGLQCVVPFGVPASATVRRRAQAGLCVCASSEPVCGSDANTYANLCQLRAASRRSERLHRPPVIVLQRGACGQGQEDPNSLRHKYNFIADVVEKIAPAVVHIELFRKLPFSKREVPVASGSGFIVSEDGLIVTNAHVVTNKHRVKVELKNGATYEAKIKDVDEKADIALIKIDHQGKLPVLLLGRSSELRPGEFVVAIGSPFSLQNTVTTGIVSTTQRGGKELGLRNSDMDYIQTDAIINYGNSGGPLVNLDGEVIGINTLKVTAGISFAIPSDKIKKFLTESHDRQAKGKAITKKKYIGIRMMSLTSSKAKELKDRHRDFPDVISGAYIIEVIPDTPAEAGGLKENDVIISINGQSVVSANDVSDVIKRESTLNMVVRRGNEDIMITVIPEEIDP
TCR CD3 inh = human TCR-CD3 binding inhibition; TAMRA-labeled TCR probe fluorescence, biochemical; inhibition, % at 9.4 µM; 360,000 tested, 0.37% active; AID 651800; in the data active means inhibition above about 19%;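 further: recombinant mutant TCR 2C K166C tagged with TAMRA read by polarization; 0% = receptor in buffer alone and 100% = receptor with positive control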
rCAG binder = binds r(CAG) RNA repeats. r(CAG) RNA repeat, TO-PRO-1 dye displacement fluorescence. inhibition, % at 3 µM. 370,000 tested, 1.3% active. AID 651821;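 active means inhibition above the plate cutoff, the mean of all test compounds on that plate plus 3 SD, cut at about 35% in these data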;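 further: 0% = DMSO alone and 100% = 100 µM mitoxantrone as full dye displacement; higher means more dye released from RNA so lower well fluorescence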
SIAE primary = inhibitors of human sialic acid acetylesterase SIAE; Q9HAT2; SIAE FP-Rh probe binding, fluorescence polarization; inhibition, % at 9.66 µM; 370,000 tested, 0.69% active; AID 1053197;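 active means inhibition above a cutoff: mean of compounds within the control limits plus 3 SD of those, cut at about 17% in these data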;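 further: 0% = plate median of compound wells and 100% = probe without SIAE protein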
ABHD4 inh = ABHD4 (mouse) inhibition, primary FP screen. inhibition, % at 8.92 µM. AID 720543. purified mABHD4, FP-Rh probe fluorescence polarization. 370,000 tested, 0.54% active;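 active means inhibition exceeding the mean over every tested compound plus 3 SD, cut at about 30% in these data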;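 further: 0% = plate median of compound wells and 100% = S159A mutant with DMSO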
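assay system = mABHD4 protein | compound dosing = single nominal dose of 8.92 µM, 0.89% DMSO final | read-out basis = percent inhibition of probe binding, normalized to plate controls | schedule = Enzyme–compound pre-incubation 45 min, then probe 60 min, both 25 °C | detection = fluorescence polarization, excitation 525 nm, emission 598 nm, BODIPY TMR filters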
SIAE confirm = human SIAE inhibition, confirmation; SIAE FP-Rh activity-based probe, fluorescence polarization; inhibition, % at 9.66 µM; 2,300 tested, 13% active; AID 1117263; shares compounds with SIAE primary;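 active means mean inhibition of the replicates above the hit cutoff set in the primary screen, cut at about 17% in these data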;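 further: 0% = SIAE with DMSO and probe and 100% = probe without SIAE; inhibitors lower polarization as more probe stays unbound to SIAE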
Starred values were filed as active, the others as inactive; · = no result shown.

SMILES | HTRA1 inh | TCR CD3 inh | rCAG binder | SIAE primary | ABHD4 inh | SIAE confirm
Nc1ccc(-c2n[nH]c(=O)c3ccccc23)cc1N | -23 | 6 | 15 | 19* | -2 | 7
COc1ccc(CCNC(=O)C2CCN(S(=O)(=O)c3cccc4cccnc34)CC2)cc1OC | -1 | · | · | · | · | ·
CCN1C[C@@H]2[C@@H]3C(=O)N(C)C(=O)[C@@H]3[C@](Cc3ccccc3)(C1=O)N2C(=O)c1ccc(C(C)(C)C)cc1 | -2 | 5 | -10 | 21* | 1 | 0
CCOC(=O)C1=C(c2ccccc2)NC(=O)NC1c1ccc(O)c(OCC)c1 (centres undefined) | 8 | 3 | -2 | 19* | 3 | -1
Cn1[nH]c(-c2ccccc2)c(/C=N/O)c1=O | · | 4 | 0 | 9 | 3 | ·
O=C(C1CCC(CNc2nc(=S)[nH]c3ccccc23)CC1)N1CCN(c2ccc(F)cc2)CC1 (centres undefined) | -7 | -2 | 6 | 20* | -2 | -12
Cc1c(NC(=S)NC(=O)C(c2ccccc2)c2ccccc2)cccc1C(=O)O | -1 | 2 | 14 | 17* | 4 | -4
Cc1ccc(S(=O)(=O)N2C(c3cccc(Cl)c3)CC=C(C(=O)O)C2c2cccc(Cl)c2)cc1 (centres undefined) | · | 4 | 4 | -4 | 17 | ·
Nc1[nH]c(C(=O)c2ccccc2)c(-c2ccccc2[N+](=O)[O-])c1C(=O)NCCc1c[nH]c2ccccc12 | · | -4 | 15 | 18* | 23 | 1
O=C(Nc1ccc(S(=O)(=O)Nc2nccs2)cc1)c1ccc(F)cc1 | -10 | -5 | 8 | -5 | -15 | ·
Cc1ccc(S(=O)(=O)Nc2cccc(C(=O)N3CCN(c4ccccc4O)CC3)c2)cc1F | -15 | -4 | 8 | 21* | 4 | -4
Cc1ccccc1-c1nn(-c2ccc(F)cc2F)cc1CNCCCN(C)C | 4 | 12 | 1 | 18* | 2 | 7
CC1(C)CC(=O)c2c(O)cc(O)cc2O1 | 5 | 2 | 1 | 9 | 5 | ·
N/C(CCS(=O)(=O)c1ccc(Cl)cc1)=N\OC(=O)c1ccccc1C(F)(F)F | -6 | -2 | -2 | -7 | -11 | ·
COc1ccc(N(C(=O)c2cccc(OC)c2OC)C2C=CS(=O)(=O)C2)cc1 (centres undefined) | -7 | -5 | -4 | -4 | -7 | ·
CC(C)[C@H](NC(=O)N1CCOCC1)C(=O)N1CCC[C@H]1C(=O)NCc1ccccc1 | · | 1 | 1 | 3 | 4 | ·
O=C(Nc1ccc2nc3n(c(=O)c2c1)CCCCC3)C(=O)N1CCN(c2ccccc2F)CC1 | -2 | 5 | 1 | 1 | 2 | ·
COc1ccc(CN(C)CC(=O)Nc2ccccc2C(F)(F)F)c(OC)c1 | -1 | 7 | 0 | 20* | 13 | 1
Cc1ccc(CCSc2ccc(C(C)C)cc2)cn1 | -2 | -2 | -4 | -2 | 1 | ·
Cc1ccc2[nH]c(=O)c(CN(CCCN3CCOCC3)C(=O)Nc3ccc(Cl)cc3)cc2c1 | -7 | 2 | -2 | -4 | 3 | ·
CC(C)OC(=O)CSc1nnc(-c2ccccn2)n1C | 4 | 5 | -2 | 18* | 2 | 5
COC(=O)c1[nH]c2ccc(Cl)cc2c1NC(=O)CN1CCC(C(N)=O)CC1 | · | -2 | 2 | 22* | 5 | -5
[O-]/C(=C(\C(=S)Nc1cccc2ccccc12)[n+]1ccccc1)c1ccc2c(c1)OCCO2 | 7 | 5 | 7 | 8 | 9 | ·
Cc1ccc(/C=C2\C(=O)NC(=O)N2C)o1 | -1 | 0 | 0 | 19* | 2 | 0
NC(=O)CC(NC(=O)Cc1ccc(Cl)cc1)c1ccc(NC2CCCCC2)c([N+](=O)[O-])c1 (centres undefined) | -2 | -4 | 7 | 20* | -2 | -8
CC(C)(C)OC(=O)N1CCC(Cc2cc(-c3ccccc3)no2)(C(=O)O)CC1 | -4 | 3 | 13 | 4 | -3 | ·
O=c1c(Cc2c(F)cccc2Cl)c(O)ccn1CCc1c[nH]c2ccccc12 | -1 | -2 | 1 | 23* | 3 | 5
C=CCn1c(SC(C)C(=O)NC2CC2)nnc1-c1ccoc1C (centres undefined) | 8 | 5 | -3 | -3 | 2 | ·
O=C(CC1Nc2ccccc2NC1=O)Nc1cc(Cl)cc(Cl)c1 (centres undefined) | -12 | -1 | 5 | -1 | 1 | ·

From PubChem BioAssay
